TDP2 inh: human TDP2 enzyme inhibitors, primary screen, biochemical, epi absorbance, recombinant enzyme | Tyrosyl-DNA phosphodiesterase 2 (Homo sapiens), O95551 | T5PNP hydrolysis, p-nitrophenol absorbance 415 nm | inhibition, % at 12.8 µM | 0.34% of 370,000 active | AID 720702, 2013;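 active = inhibition above the mean of all tested compounds plus 3 SD, set per campaign, cut at about 25% in these data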
Target sequence (O95551 whole entry, looked up): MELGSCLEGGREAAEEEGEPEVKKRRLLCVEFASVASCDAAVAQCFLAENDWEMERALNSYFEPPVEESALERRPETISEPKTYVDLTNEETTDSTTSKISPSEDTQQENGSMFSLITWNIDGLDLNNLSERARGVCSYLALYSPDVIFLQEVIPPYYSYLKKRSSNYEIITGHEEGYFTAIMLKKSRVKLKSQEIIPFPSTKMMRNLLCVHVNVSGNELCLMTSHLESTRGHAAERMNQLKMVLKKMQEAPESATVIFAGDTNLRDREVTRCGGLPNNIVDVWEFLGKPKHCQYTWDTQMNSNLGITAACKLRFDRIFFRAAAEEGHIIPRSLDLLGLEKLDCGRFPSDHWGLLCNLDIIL
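test system = human TDP2 enzyme | input = TDP2 enzyme at 120 nM final | medium = 50 mM Tris-HCl pH 7.5 with Mg2+, KCl, DTT, BSA | also added = T5PNP substrate, 5 mM | times = 2 h at 37 °C | technique = epi absorbance | benchmarks = high control without enzyme, low control DMSO plus TDP2 | replication = each compound tested once, singlicate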
PAD4 FP inh: human PAD4 inhibitors, primary screen, biochemical, fluorescence polarization, 1536-well format. recombinant PAD4, RCA probe fluorescence polarization. inhibition, % at 6.36 µM. 0.41% of 330,000 active. AID 485272, 2010;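 active = percent inhibition above a cutoff equal to the mean of all tested compounds plus 3 SD, cut at about 15% in these data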
GSTO1 counter: inhibitors of recombinant GSTO1, primary screen, counter-screen for RBBP9 inhibitor project, biochemical, fluorescence polarization | Glutathione S-transferase omega-1 (Homo sapiens), P78417 | activity-based probe fluorescence polarization | inhibition, % at 5.96 µM | 1.1% of 300,000 active | AID 1974, 2009;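 active = inhibition above the campaign mean inhibition plus 3 SD, cut at about 35% in these data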
Target sequence (P78417 whole entry, looked up): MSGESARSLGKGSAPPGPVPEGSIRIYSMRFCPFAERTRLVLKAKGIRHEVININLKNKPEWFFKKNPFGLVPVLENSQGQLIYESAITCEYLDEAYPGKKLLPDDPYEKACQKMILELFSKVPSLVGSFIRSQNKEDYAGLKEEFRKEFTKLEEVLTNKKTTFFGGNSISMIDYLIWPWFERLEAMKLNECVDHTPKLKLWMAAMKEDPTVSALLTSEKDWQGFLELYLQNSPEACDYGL
Fh CTSL1 inh: Fasciola hepatica cathepsin L1 inhibitors, primary screen, counter-screen for PFM18AAP inhibitor project, biochemical, QFRET, fluorogenic peptide substrate; recombinant F. hepatica cathepsin L1, Z-Leu-Arg-MCA fluorescence; inhibition, % at 5.96 µM; 0.49% of 300,000 active; AID 1906, 2009;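 active = inhibition above the mean of all tested compounds plus 3 SD, set per screening campaign, cut at about 17% in these data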
PRMT1 FP inh: PRMT1 methyltransferase inhibitors, primary screen, biochemical, fluorescence polarization; recombinant PRMT1, activity-based probe fluorescence polarization; inhibition, % at 2.79 µM; Protein arginine N-methyltransferase 1 (Homo sapiens), Q99873; 1.3% of 370,000 active;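 active = inhibition above about 21% made by adding two undisclosed values, limit read from the data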
PRMT1 confirm: PRMT1 methyltransferase inhibitors, confirmation, biochemical, fluorescence polarization, triplicate. shares compounds with PRMT1 FP inh. 42% of 3,300 active. inhibition, % at 2.79 µM. recombinant His-PRMT1, activity-based probe fluorescence polarization. AID 687036, 2013;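 active = mean inhibition across replicates above the hit cutoff derived for the earlier primary screen, cut at about 22% in these data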
Hits are given with their value; - = inactive; . = not tested or not shown. An excerpt weighted towards active compounds, which were near 2.5% of everything screened.

SMILES	TDP2 inh	PAD4 FP inh	GSTO1 counter	Fh CTSL1 inh	PRMT1 FP inh	PRMT1 confirm
CCSS(=O)(=O)c1cccc2cccnc12	-	-	-	-	93.4	98.0
O=C(Nc1ccc(F)cc1)c1nc(S(=O)(=O)Cc2ccccc2)ncc1Cl	-	-	-	-	39	-
COCCN=C1Sc2nc3c(C)cccc3cc2CN1Cc1ccco1	-	-	-	-	29	-
CC1(C)Cc2[nH]c(=S)c(C#N)cc2CO1	-	-	-	-	41	24
O=S(=O)(Nc1c(O)ccc2ccccc12)c1ccccc1	-	-	-	-	-	.
COc1ccc2c(c1)[C@@]1(NCCc3c1[nH]c1ccc(OC)cc31)C(=O)N2	-	.	.	.	-	.
O=C(CSc1nnc(-c2ccccn2)o1)Nc1ccccc1	-	-	-	-	-	.
COC(=O)[C@@]12CCCCC3=C1N(CCC3)C(=O)[C@H]2CC(=O)NCc1cccc(C(F)(F)F)c1	-	.	.	.	-	.
NC(=O)C1(N2CCCCC2)CCN(C2CC(=O)N(CCc3ccccc3)C2=O)CC1 (centres undefined)	-	-	-	-	44	-
COCCn1c(C)cc(C(=O)COc2cccnc2[N+](=O)[O-])c1C	-	-	-	-	-	.
CC(=NNC(=O)CSc1nnc(-c2ccc(C(C)(C)C)cc2)n1-c1ccccc1)c1cccc2ccccc12	-	.	.	.	-	.
CC1=C(C(=O)Nc2ccccc2)C(c2ccc(Cl)cc2)n2c(s/c(=C/c3cccc(OCC(=O)O)c3)c2=O)=N1 (centres undefined)	-	-	-	-	26	-
COc1ccc(OC)c(CCNC(=O)Cn2sc3nc(C)cc(C)c3c2=O)c1	.	-	-	-	.	.
COC(=O)CN(C#N)c1nc(NCc2ccccc2)nc(OC)n1	-	.	.	.	63.9	-
Cc1ccc2sc(C)[n+](CCO)c2c1	-	-	-	-	58	33
CCOC(=O)N1C(=O)C[C@](Sc2ccc(OC)cc2)(C(=O)N2CCN(c3ncccn3)CC2)[C@H]1c1ccc(OC)cc1	-	.	.	.	41	33
O=C(Nc1ccc(Cl)c(Cl)c1)C1CCCN(c2nnc(-n3cccc3)s2)C1 (centres undefined)	-	.	.	.	-	.
CC(c1ccccc1)C1C(C#N)=C(N)OC2=C1C(=O)CC(C)(C)C2 (centres undefined)	-	-	-	-	-	.
COC(=O)C1=C(O)/C(=C\c2ccc(CNC(=O)C(=O)Nc3ccc(C)c(C)c3)o2)N=C1C	-	-	-	-	45.3	-
COc1ccccc1C=CC(=O)C=Cc1ccccc1OC	-	.	.	.	-	.
Cc1cc(C2=NNC(=NC3CC3)SC2)c(C)n1-c1ccccc1F	-	-	-	-	36	-
Oc1ccc(N2CCN(CC(O)c3ccccc3)CC2)cc1 (centres undefined)	-	-	-	-	28	-
COC(=O)C1CN(CCc2ccccc2)CCS(=O)(=O)N1Cc1ccccc1 (centres undefined)	-	.	.	.	-	.
Cc1cc(C)n2ncc(C(=O)Nc3ccc4c(c3)CCC4)c2n1	-	.	.	.	-	.
O=C(NCc1ccccn1)Nc1ccc(Cl)c(Cl)c1	-	-	-	-	-	.
SMILES	TDP2 inh	PAD4 FP inh	GSTO1 counter	Fh CTSL1 inh	PRMT1 FP inh	PRMT1 confirm
C=CCOc1cccc(C2C(C(=O)c3ccc(C)o3)=C(O)C(=O)N2c2nccs2)c1 (centres undefined)	-	-	-	-	63	38
O=C(O)CSc1ncnc2nc[nH]c12	-	-	-	-	-	.
COc1ccc(N2CCCN(CC(=O)Nc3ccccc3C)CC2)cc1	-	.	.	.	-	.
Cc1cc(C)c2c(N)c(S(=O)c3ccc(C(C)(C)C)cc3)sc2n1 (centres undefined)	-	-	-	-	33	-
O=[N+]([O-])c1ccc(CN2CCN(c3nc4ccccc4s3)CC2)cc1	-	-	-	-	-	.
O=C1C(Cl)=C(NCCc2ccccc2)C(=O)c2ccccc21	-	.	.	.	66	96
COc1ccc(S[C@]2(C(=O)N3CCCC3)CC(=O)N(C(=O)c3ccccc3)[C@@H]2c2ccc(OC)cc2)cc1	-	.	.	.	74	73
Cc1ccc(/C=C/C(=O)NC2CCCCCCC2)o1	-	-	-	74.1	49.7	58.5
Cc1ccc(C=Nn2c(-c3n[nH]c4c3CCC4)n[nH]c2=S)s1	-	.	.	.	29	-
COC(=O)C1CN(Cc2ccc(F)cc2)CCS(=O)(=O)N1Cc1ccc(C)cc1 (centres undefined)	-	.	.	.	-	.
CC(C)=CCC[C@@]1(C(=O)O)[C@@H]2C/C=C(\C)CC/C=C(\C)CC[C@H]1[C@]1(CC2)CO1	-	.	.	.	-	.
CCO[C@H]1OC(C(N)=O)=C[C@@H](c2ccccc2)[C@@H]1CCCO	-	-	-	-	73	-
CCNc1ccc(Br)cc(C(=O)/C=C/c2ccccc2Cl)c1=O	-	-	-	-	33	-
Cc1ccc(C2=N/C(=C\c3coc4ccccc4c3=O)C(=O)O2)cc1	-	.	.	.	37	-
OC(COC(c1ccccc1)c1ccccc1)CN1CCCCC1 (centres undefined)	-	-	-	-	-	.
CCOC(=O)C1CCN(C2=C(NS(=O)(=O)c3ccc(Cl)cc3)C(=O)c3ccccc3C2=O)CC1	-	-	-	-	-	.
COc1ccccc1CCC[C@@H](CCS(=O)(=O)C(C)C)CC1CCCCC1	-	.	.	.	-	.
Cc1nnc(NC(=O)c2nc(S(=O)(=O)Cc3ccccc3)ncc2Cl)s1	-	-	-	-	-	.
Cc1sc2ccccc2[n+]1CCC(C)S(=O)(=O)[O-] (centres undefined)	-	-	-	-	36	34
CCC(C)(C)NC(=O)CN(CC1CCCO1)C(=O)CNS(=O)(=O)c1ccccc1 (centres undefined)	-	-	-	-	-	.
CC[C@H](CCCc1ccc(OC)cc1)CCC(=O)N(c1ccccc1)c1ccccc1	-	.	.	.	-	.
O=C1C=CC(=O)N1c1ccc2c(c1)Cc1cc(F)ccc1-2	-	.	.	.	87	83
O=[N+]([O-])c1cc2c(cc1Br)-c1ccccc1C2	-	.	.	.	38	-
Cc1nc2ccccn2c1-c1ccnc(=S)[nH]1	-	-	-	-	79	38
OCCOCCN1CCN(C2=Nc3ccccc3Sc3ccccc32)CC1	-	-	-	-	-	.
Cc1ccc(F)cc1C(=O)N1CCCC(c2nc(-c3cccs3)no2)C1 (centres undefined)	-	.	.	.	-	.

Screens: PubChem, The Scripps Research Institute Molecular Screening Center
